Measurements from ChEMBL document CHEMBL1811821, “Cystic fibrosis: a new target for 4-Imidazo[2,1-b]thiazole-1,4-dihydropyridines” (J Med Chem, 2011).
Activity calls are given as the source filed them. The rule behind the calls is not given here.

Assays:
[1] = tested on: Aorta; assay: Vasorelaxant activity in potassium depolarized guinea pig aortic strip assessed as inhibition of calcium-induced contraction at 5 X 10^-5 M; type: functional; details: Cavia porcellus
In short: (§1)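 Guinea pig aortic strips depolarized with 80 mM K+, with cumulative drug addition. Relaxation given as mean ± SEM. […] Student's t-test against control, P < 0.05.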

[2] = tested on: Cystic fibrosis transmembrane conductance regulator (Homo sapiens), P13569 [F508del]; assay: Activity at CFTR F508 deletion mutant expressed in forskolin-stimulated FRT cells assessed as maximal increase in iodine influx measured as YFP quenching rate after 24 hrs by fluorescence assay; type: cell-based
In short: (§2)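 ΔF508-CFTR and halide-sensitive YFP coexpressed in FRT cells, held at 27 °C for 24 h for rescue, then stimulated 30–40 min with 20 μM forskolin with or without compound at 0.2, 2 and 20 μM. Fluorescence read before and after I– addition (100 mM final). Normalized decay fitted exponentially for maximal quenching rate; dose–response fitted with Hill equation for potency and maximal effect. Three independent determinations.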

[3] = species on record: Cavia porcellus; assay: Negative ionotropic activity in potassium depolarized guinea pig longitudinal smooth muscle assessed as inhibition of calcium-induced contraction at 5 X 10^-5 M; type: functional
[4] = Negative chronotropic activity against potassium-induced contraction in guinea pig right atrium assessed as decrease atrial rate at 10^-4 M relative to control; type: functional; details: Cavia porcellus, Cardiac atrium
In short: (§3)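 Spontaneously beating isolated guinea pig right atrium, pretreatment rate 165–190 beats/min. Drugs added cumulatively. Decrease in atrial rate expressed as percent change from control, n = 7–8. […] Control versus treated tested at each concentration by Student's t-test, P < 0.05. Mean ± SEM.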

[5] = Bronchodilatory activity in guinea pig trachea assessed as inhibition of carbachol-induced contraction at 10^-5 M; type: functional; details: Cavia porcellus
[6] = Negative ionotropic activity against potassium-induced contraction in guinea pig left atrium assessed as […] at 5 X 10^-6 M relative to control; type: functional; details: Cavia porcellus, Cardiac atrium
In short: (§4)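 Isolated guinea pig left atrium paced at 1 Hz. Drugs added cumulatively. Negative inotropic effect expressed as percent change from control, n = 5–6. […] Student's t-test against control at each concentration, P < 0.05. Mean ± SEM.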

[7] = Negative ionotropic activity against potassium-induced contraction in guinea pig left atrium assessed as decrease in developed tension; details: Cavia porcellus, Cardiac atrium
[8] = Negative chronotropic activity against potassium-induced contraction in guinea pig right atrium assessed as decrease atrial rate; type: functional, tissue-based; details: Cavia porcellus, Cardiac atrium; in short: as §3
[9] = Negative ionotropic activity in potassium depolarized guinea pig longitudinal smooth muscle assessed as inhibition of calcium-induced contraction; type: functional, Cavia porcellus
[10] = Binding affinity to CFTR F508 deletion mutant expressed in forskolin-stimulated FRT cells assessed as increase in iodine influx measured as YFP quenching rate after 24 hrs by fluorescence assay; type: cell-based; in short: as §2
[11] = species on record: Cavia porcellus; assay: Negative ionotropic activity in potassium depolarized guinea pig longitudinal smooth muscle assessed as inhibition of calcium-induced contraction at 10^-8 M; type: functional
[12] = Negative ionotropic activity against potassium-induced contraction in guinea pig left atrium assessed as […] at 10^-4 M relative to control; type: functional; details: Cavia porcellus, Cardiac atrium; in short: as §4
[13] = tested on: Aorta; assay: Vasorelaxant activity in potassium depolarized guinea pig aortic strip assessed as inhibition of calcium-induced contraction at 10^-6 M; type: functional; details: Cavia porcellus; in short: as §1
[14] = tested on: Cystic fibrosis transmembrane conductance regulator (Homo sapiens), P13569 [F508del]; assay: Activity at CFTR F508 deletion mutant expressed in forskolin-stimulated FRT cells assessed as maximal increase in iodine influx measured as YFP quenching rate at 0.2 uM after 24 hrs by fluorescence assay; type: cell-based; in short: as §2
[15] = tested on: Aorta; assay: Vasorelaxant activity in potassium depolarized guinea pig aortic strip assessed as inhibition of calcium-induced contraction; type: functional, tissue-based; details: Cavia porcellus; in short: as §1
[16] = species on record: Cavia porcellus; assay: Negative ionotropic activity in potassium depolarized guinea pig longitudinal smooth muscle assessed as inhibition of calcium-induced contraction at 5 X 10^-7 M; type: functional
[17] = Bronchodilatory activity in guinea pig trachea assessed as inhibition of carbachol-induced contraction at 10^-7 M; type: functional; details: Cavia porcellus
[18] = Ratio EC50 for negative chronotropic activity against potassium-induced contraction in guinea pig right atrium to EC50 for negative […] activity against potassium-induced contraction in guinea pig left atrium; type: functional, Cavia porcellus, Cardiac atrium
[19] = Bronchodilatory activity in guinea pig trachea assessed as inhibition of carbachol-induced contraction; type: functional, tissue-based, Cavia porcellus
[20] = species on record: Cavia porcellus; assay: […] activity in potassium depolarized guinea pig longitudinal smooth muscle assessed as inhibition of calcium-induced contraction at 5 X 10^-9 M; type: functional
[21] = Negative ionotropic activity against potassium-induced contraction in guinea pig left atrium assessed as […] at 10^-7 M relative to control; type: functional; details: Cavia porcellus, Cardiac atrium; in short: as §4
[22] = Negative chronotropic activity against potassium-induced contraction in guinea pig right atrium assessed as decrease atrial rate at 5 X 10^-7 M relative to control; type: functional; details: Cavia porcellus, Cardiac atrium; in short: as §3
[23] = tested on: Aorta; assay: Vasorelaxant activity in potassium depolarized guinea pig aortic strip assessed as inhibition of calcium-induced contraction at 10^-4 M; type: functional; details: Cavia porcellus; in short: as §1
[24] = Negative ionotropic activity against potassium-induced contraction in guinea pig left atrium assessed as […] at 5 X 10^-5 M relative to control; type: functional; details: Cavia porcellus, Cardiac atrium; in short: as §4
[25] = Negative chronotropic activity against potassium-induced contraction in guinea pig right atrium assessed as decrease atrial rate at 10^-5 M relative to control; type: functional; details: Cavia porcellus, Cardiac atrium; in short: as §3
[26] = species on record: Cavia porcellus; assay: Negative ionotropic activity in potassium depolarized guinea pig longitudinal smooth muscle assessed as inhibition of calcium-induced contraction at 10^-6 M; type: functional
[27] = Negative ionotropic activity against potassium-induced contraction in guinea pig left atrium assessed as […] at 10^-5 M relative to control; type: functional; details: Cavia porcellus, Cardiac atrium; in short: as §4
[28] = Negative chronotropic activity against potassium-induced contraction in guinea pig right atrium assessed as decrease atrial rate at 10^-7 M relative to control; type: functional; details: Cavia porcellus, Cardiac atrium
In short: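 Isolated spontaneously beating guinea pig right atrium with pretreatment heart rate of 165–190 beats/min. Compound was added cumulatively. Atrial rate decrease at the stated concentration is given as percent change from control, mean ± SEM, n = 7–8. Control versus treated values at each concentration were compared by Student's t-test at P < 0.05.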

[29] = Ratio EC50 for nifedipine to compound for negative […] activity against potassium-induced contraction in left atrium of guinea pig; type: functional, Cavia porcellus, Cardiac atrium
[30] = tested on: Aorta; assay: Vasorelaxant activity in potassium depolarized guinea pig aortic strip assessed as inhibition of calcium-induced contraction at 5 X 10^-7 M; type: functional; details: Cavia porcellus; in short: as §1
[31] = species on record: Cavia porcellus; assay: Negative ionotropic activity in potassium depolarized guinea pig longitudinal smooth muscle assessed as inhibition of calcium-induced contraction at 3 X 10^-7 M; type: functional
[32] = Bronchodilatory activity in guinea pig trachea assessed as inhibition of carbachol-induced contraction at 10^-4 M; type: functional; details: Cavia porcellus
[33] = Negative chronotropic activity against potassium-induced contraction in guinea pig right atrium assessed as decrease atrial rate at 10^-6 M relative to control; type: functional; details: Cavia porcellus, Cardiac atrium; in short: as §3
[34] = species on record: Cavia porcellus; assay: Negative ionotropic activity in potassium depolarized guinea pig longitudinal smooth muscle assessed as inhibition of calcium-induced contraction at 10^-7 M; type: functional
[35] = Ratio IC50 for nifedipine to compound for bronchodilatory activity in guinea pig trachea assessed as carbachol-induced contraction; type: functional, Cavia porcellus
[36] = Negative ionotropic activity against potassium-induced contraction in guinea pig left atrium assessed as […] at 5 X 10^-7 M relative to control; type: functional; details: Cavia porcellus, Cardiac atrium; in short: as §4
[37] = tested on: Cystic fibrosis transmembrane conductance regulator (Homo sapiens), P13569 [F508del]; assay: Activity at CFTR F508 deletion mutant expressed in forskolin-stimulated FRT cells assessed as maximal increase in iodine influx measured as YFP quenching rate after 24 hrs by fluorescence assay relative to nifedipine; type: cell-based; in short: as §2
[38] = species on record: Cavia porcellus; assay: Negative ionotropic activity in potassium depolarized guinea pig longitudinal smooth muscle assessed as inhibition of calcium-induced contraction at 10^-5 M; type: functional
[39] = tested on: Aorta; assay: Vasorelaxant activity in potassium depolarized guinea pig aortic strip assessed as inhibition of calcium-induced contraction at 10^-5 M; type: functional; details: Cavia porcellus; in short: as §1

Cystic fibrosis transmembrane conductance regulator (Homo sapiens), P13569 [F508del], sequence (P13569 as listed by the source): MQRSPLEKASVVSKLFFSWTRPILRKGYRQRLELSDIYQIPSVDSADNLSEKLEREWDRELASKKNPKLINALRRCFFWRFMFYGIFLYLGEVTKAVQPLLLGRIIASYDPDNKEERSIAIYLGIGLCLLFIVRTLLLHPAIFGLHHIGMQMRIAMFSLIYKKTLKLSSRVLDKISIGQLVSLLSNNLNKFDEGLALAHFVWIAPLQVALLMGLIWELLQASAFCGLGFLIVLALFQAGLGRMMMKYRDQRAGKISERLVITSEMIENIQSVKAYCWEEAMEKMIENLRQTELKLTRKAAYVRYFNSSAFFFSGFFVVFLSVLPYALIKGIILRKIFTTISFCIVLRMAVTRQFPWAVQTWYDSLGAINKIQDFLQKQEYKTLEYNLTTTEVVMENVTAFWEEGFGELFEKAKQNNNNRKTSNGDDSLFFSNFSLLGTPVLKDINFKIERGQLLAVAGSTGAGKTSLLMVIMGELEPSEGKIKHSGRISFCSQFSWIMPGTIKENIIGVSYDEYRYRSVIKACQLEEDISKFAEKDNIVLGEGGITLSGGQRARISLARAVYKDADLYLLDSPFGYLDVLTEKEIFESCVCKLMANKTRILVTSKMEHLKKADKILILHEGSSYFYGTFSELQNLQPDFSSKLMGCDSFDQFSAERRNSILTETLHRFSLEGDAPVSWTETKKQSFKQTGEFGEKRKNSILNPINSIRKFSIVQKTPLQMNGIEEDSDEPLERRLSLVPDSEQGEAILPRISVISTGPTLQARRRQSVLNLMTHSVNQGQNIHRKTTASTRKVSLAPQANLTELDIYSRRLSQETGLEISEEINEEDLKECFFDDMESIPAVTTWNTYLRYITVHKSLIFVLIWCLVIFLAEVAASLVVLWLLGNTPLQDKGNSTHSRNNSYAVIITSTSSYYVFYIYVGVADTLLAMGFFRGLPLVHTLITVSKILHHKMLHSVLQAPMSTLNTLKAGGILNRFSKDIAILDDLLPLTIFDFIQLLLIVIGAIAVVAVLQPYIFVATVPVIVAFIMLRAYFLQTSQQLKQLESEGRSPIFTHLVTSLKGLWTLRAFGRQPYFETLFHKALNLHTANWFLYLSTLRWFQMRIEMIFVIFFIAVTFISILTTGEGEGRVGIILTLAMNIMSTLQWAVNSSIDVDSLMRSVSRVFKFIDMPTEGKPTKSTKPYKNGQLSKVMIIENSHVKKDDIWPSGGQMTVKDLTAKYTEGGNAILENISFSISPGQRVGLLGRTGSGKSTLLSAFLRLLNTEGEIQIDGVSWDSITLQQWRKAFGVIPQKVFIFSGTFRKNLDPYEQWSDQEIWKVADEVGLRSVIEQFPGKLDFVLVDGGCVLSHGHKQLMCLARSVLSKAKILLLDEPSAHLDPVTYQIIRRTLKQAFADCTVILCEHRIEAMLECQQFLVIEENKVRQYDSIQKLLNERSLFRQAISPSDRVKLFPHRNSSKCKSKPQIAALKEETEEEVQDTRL

SMILES	Emax [2] [ms-1]	inhibition at 10 µM [5] [%]	EC50 [7] [nM]	EC50 [8] [nM]	IC50 [9] [nM]	Kd [10] [nM]	Activity [14]	IC50 [19] [nM]	inhibition at 100 µM [23] [%]	other results
O=c1c(-c2ccc(O)cc2)coc2cc(O)cc(O)c12 [GENISTEIN]	61	14	28	44500	9950					inhibition at 50 µM [1]: 22%; inhibition [3]: 84%; inhibition at 100 µM [4]: 68%; inhibition at 5 µM [6]: 71%
COC(=O)C1=C(C)NC(C)=C(C(=O)OC)C1c1c(-c2ccc(OC(F)(F)F)cc2)nc2sccn12	64	26	2330		3.3	3500	inactive			inhibition at 100 µM [4]: 33%; inhibition [11]: 73%; inhibition at 100 µM [12]: 89%; inhibition at 1 µM [13]: 60%; IC50 [15]: 16 nM
COC(=O)C1=C(C)NC(C)=C(C(=O)OC)C1c1c(-c2cccc(C(F)(F)F)c2)nc2sccn12	65				36	2800	inactive			inhibition [16]: 96%; inhibition at 0.1 µM [17]: 19%; Ratio EC50 [18]: 12
CCOC(=O)C1=C(C)NC(C)=C(C(=O)OCC)C1c1c(-c2ccc(C(F)(F)F)cc2)nc2sccn12	42	57	33	150	0.88	180	inactive	130	6	inhibition [20]: 83%; inhibition at 0.1 µM [21]: 90%; inhibition at 0.5 µM [22]: 64%
C=CCOC(=O)C1=C(C)NC(C)=C(C(=O)OCC=C)C1c1c(-c2ccc(C(F)(F)F)cc2)nc2sc(C)c(C)n12	42		270	8960	460	320	inactive		32	inhibition at 50 µM [24]: 93%; inhibition at 10 µM [25]: 52%; inhibition [26]: 72%; Ratio EC50 [18]: 33
COC(=O)C1=C(C)NC(C)=C(C(=O)OC)C1c1c(-c2ccc(C(F)(F)F)cc2)nc2sccn12	64	67	120		4.6	3200	inactive	61		inhibition at 10 µM [27]: 96%; inhibition [11]: 69%; inhibition at 0.1 µM [28]: 33%; Ratio EC50 [29]: 2.6; inhibition at 0.5 µM [30]: 36%
COC(=O)C1=C(C)NC(C)=C(C(=O)OC)C1c1c(C(F)(F)F)nc2sccn12	60				210	28300	inactive			inhibition [31]: 70%
CCOC(=O)C1=C(C)NC(C)=C(C(=O)OCC)C1c1c(C(F)(F)F)nc2sccn12	60		1070		14	19400	inactive	1110	48	inhibition at 100 µM [32]: 77%; inhibition at 100 µM [12]: 93%; inhibition at 1 µM [33]: 40%; inhibition [34]: 90%
C=CCOC(=O)C1=C(C)NC(C)=C(C(=O)OCC=C)C1c1ccc(C(C)(C)C)cc1	56	68	2.2		1850	170		0.59		Ratio IC50 [35]: 163; inhibition at 0.5 µM [36]: 71%; Ratio [37]: 17; inhibition [38]: 52%; inhibition at 10 µM [25]: 5%; inhibition at 10 µM [39]: 12%
COC(=O)C1=C(C)NC(C)=C(C(=O)OC)C1c1ccccc1[N+](=O)[O-] [NIFEDIPINE]	58	62	260	39		2900		96		inhibition [20]: 70%; inhibition at 10 µM [27]: 97%; inhibition at 0.1 µM [28]: 85%; inhibition at 1 µM [13]: 82%; IC50 [15]: 9 nM
